Measured values: ChEMBL document CHEMBL1143199, “Discovery and SAR of hydrazide antagonists of the pituitary adenylate cyclase-activating polypeptide (PACAP) receptor type 1 (PAC1-R)” (Bioorg Med Chem Lett, 2008)
Active and inactive are the calls of the source. The calls are words filed in the database; no cut-off is given here.

Molecular target: T1, Pituitary adenylate cyclase-activating polypeptide type I receptor (Rattus norvegicus) (UniProt P32215)
T1 sequence (whole entry): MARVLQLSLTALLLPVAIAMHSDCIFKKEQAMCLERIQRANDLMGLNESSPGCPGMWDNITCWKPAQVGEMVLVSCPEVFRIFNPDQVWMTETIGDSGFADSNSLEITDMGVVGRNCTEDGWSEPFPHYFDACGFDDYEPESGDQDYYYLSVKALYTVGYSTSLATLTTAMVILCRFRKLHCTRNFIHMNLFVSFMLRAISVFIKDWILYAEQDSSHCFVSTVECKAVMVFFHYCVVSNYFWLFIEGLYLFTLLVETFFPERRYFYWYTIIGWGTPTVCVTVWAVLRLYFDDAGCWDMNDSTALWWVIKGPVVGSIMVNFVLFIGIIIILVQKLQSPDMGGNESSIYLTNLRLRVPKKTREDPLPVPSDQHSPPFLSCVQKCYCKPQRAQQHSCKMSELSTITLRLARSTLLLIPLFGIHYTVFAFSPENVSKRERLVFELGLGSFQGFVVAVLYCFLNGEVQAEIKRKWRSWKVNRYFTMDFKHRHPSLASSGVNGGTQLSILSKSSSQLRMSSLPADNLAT
Assay: Antagonist activity at PAC1R in rat AR42J cells assessed as PACAP-induced calcium mobilization by FLIPR assay
Type: functional, cell-based
Settings: AR-42J
How it was run: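 Cells loaded with Fluo-4AM for 2 h, preincubated with compounds 30 min at room temperature, then challenged with 2 nM PACAP-27; intracellular calcium changes monitored by FLIPR; Kb calculated.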

| Kb | SMILES |
| --- | --- |
| 200 nM | COc1cc(/C=N/NC(=O)c2ccc(O)c(Cl)c2)cc(OC)c1OCc1ccc(C(C)C)cc1 |

Molecular target: T2, Pituitary adenylate cyclase-activating polypeptide type I receptor (Homo sapiens, UniProt P41586)
Assay: Displacement of [125I]PACAP27 from PAC1R expressed in HEK293f cells
Type: cell-based
Settings: not given
How it was run: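 Membranes from HEK293f cells expressing PAC1R (5 lg protein) incubated with 0.2 nM ¹²⁵I-PACAP27 in 50 mM Tris–HCl pH 7.4, 5 mM MgCl₂, 20 min at 37 °C; nonspecific binding with 300 nM unlabeled PACAP38. Terminated by filtration through PEI-soaked GF/B filters, three ice-cold buffer washes, radioactivity counted; Ki reported.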

| SMILES | Ki | Activity |
| --- | --- | --- |
| COc1cc(/C=N/NC(=O)c2ccc(O)c(Cl)c2)cc(OC)c1OCc1ccc(C(F)(F)F)cc1 | 140 nM |  |
| O=C(N/N=C/c1ccc(OCc2cccc(C(F)(F)F)c2)cc1)c1ccc(O)c(Cl)c1 | 537 nM |  |
| COc1cc(/C=N/NC(=O)c2ccc(O)c(Cl)c2)cc(OC)c1OCc1cccc(C(F)(F)F)c1 | 204 nM |  |
| COc1cc(/C=N/NC(=O)c2ccc(O)c(Cl)c2)ccc1OCc1cccc(C(F)(F)F)c1 | 404 nM |  |
| COc1cc(/C=N/NC(=O)c2ccc(O)c(Cl)c2)cc(OCc2cccc(C(F)(F)F)c2)c1OC |  | inactive |
| CC(=O)Nc1ccc(COc2ccc(/C=N/NC(=O)c3ccc(O)c(Cl)c3)cc2)cc1 |  | inactive |
| O=C(N/N=C/c1ccc(OCc2ccccc2)cc1)c1ccc(O)c(Cl)c1 | 522 nM |  |
| COc1cc(/C=N/NC(=O)c2ccc(O)c(Cl)c2)cc(OC)c1OCc1ccccc1 | 185 nM |  |
| O=C(N/N=C/c1cccc(COc2ccc(C(F)(F)F)cc2)c1)c1ccc(O)c(Cl)c1 | 241 nM |  |
| O=C(N/N=C/c1cccc(COc2cccc(C(F)(F)F)c2)c1)c1ccc(O)c(Cl)c1 | 274 nM |  |
| COc1cc(/C=N/NC(=O)c2ccc(O)c(Cl)c2)ccc1OCc1ccc(C(C)C)cc1 |  | inactive |
| COc1cc(/C=N/NC(=O)c2ccc(O)c(Cl)c2)cc(OCc2c(C)c(C)cc(C)c2C)c1OC | 167 nM |  |
| O=C(N/N=C/c1cccc2c1ccn2Cc1cccc(C(F)(F)F)c1)c1ccc(O)c(Cl)c1 | 85 nM |  |
| O=C(N/N=C/c1cccc(OCc2cccc(C(F)(F)F)c2)c1)c1ccc(O)c(Cl)c1 | 554 nM |  |

The remaining lines, values ahead:

| Ki | Activity | SMILES |
| --- | --- | --- |
|  | inactive | COc1cc(-c2nnc(-c3ccc(O)c(Cl)c3)o2)cc(OC)c1OCc1ccc(C(C)C)cc1 |
|  | inactive | COc1cc(-c2nnc(-c3ccc(O)c(Cl)c3)s2)cc(OC)c1OCc1ccc(C(C)C)cc1 |
| 152 nM |  | COc1cc(/C=N/NC(=O)c2ccc(O)c(Cl)c2)cc(OCc2ccc(C(C)C)cc2)c1OC |
|  | inactive | COc1cc(/C=N/NC(=O)c2cccc(Cl)c2)cc(OC)c1OCc1ccc(C(C)C)cc1 |
|  | inactive | COc1cc(/C=N/NC(=O)c2ccc3[nH]ncc3c2)cc(OC)c1OCc1ccc(C(C)C)cc1 |
| 56 nM |  | COc1cc(/C=N/NC(=O)c2ccc(O)c(Cl)c2)cc(OC)c1OCc1ccc(C(C)C)cc1 |

Molecular target: T2, Pituitary adenylate cyclase-activating polypeptide type I receptor
Assay: Displacement of [125I]PACAP27 from PAC1R expressed in HEK293f cells at 3 uM
Type: cell-based
Settings: not given
Target sequence in this assay (P41586 21-468 limits assumed): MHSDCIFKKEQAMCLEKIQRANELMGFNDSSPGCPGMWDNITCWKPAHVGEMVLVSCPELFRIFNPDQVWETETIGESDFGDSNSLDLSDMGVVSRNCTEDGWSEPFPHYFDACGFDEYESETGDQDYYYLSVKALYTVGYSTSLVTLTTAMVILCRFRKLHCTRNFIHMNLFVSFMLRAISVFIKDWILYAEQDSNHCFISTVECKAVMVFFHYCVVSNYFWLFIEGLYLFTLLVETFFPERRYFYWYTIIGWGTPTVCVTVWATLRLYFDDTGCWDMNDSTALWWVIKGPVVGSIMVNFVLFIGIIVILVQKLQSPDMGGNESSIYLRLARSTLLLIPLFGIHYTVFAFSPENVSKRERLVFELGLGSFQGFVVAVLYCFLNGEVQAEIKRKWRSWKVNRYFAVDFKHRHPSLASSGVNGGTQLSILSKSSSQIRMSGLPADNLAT

| SMILES | Activity |
| --- | --- |
| O=C(N/N=C/c1ccc(COc2ccccc2)cc1)c1ccc(O)c(Cl)c1 | 41% |
| COc1cc(/C=N/NC(=O)c2ccc(O)c(Cl)c2)ccc1OCc1ccc(NC(C)=O)cc1 | 34% |
| O=C(N/N=C/c1ccc(OCc2ccc(C(F)(F)F)cc2)cc1)c1ccc(O)c(Cl)c1 | 43% |
| CNC(=O)c1ccc(COc2ccc(/C=N/NC(=O)c3ccc(O)c(Cl)c3)cc2OC)cc1 | 36% |
| O=C(N/N=C/c1cccc2c1ccn2Cc1ccc(OCc2ccccc2)cc1)c1ccc(O)c(Cl)c1 | 51% |
| COc1cc(/C=N/NC(=O)c2ccc(O)c(Cl)c2)cc(OC)c1OCc1ccc(NC(C)=O)cc1 | 43% |
| O=C(N/N=C/c1cccc2c1ccn2Cc1ccccc1)c1ccc(O)c(Cl)c1 | 55% |
| COc1cc(/C=N/NC(=O)c2ccc(O)c(Cl)c2)ccc1OCc1ccc(C(F)(F)F)cc1 | 50% |

Next, values leading:

| Activity | SMILES |
| --- | --- |
| 44% | COc1cc(C(=O)N/N=C/c2cc(OC)c(OCc3ccc(C(C)C)cc3)c(OC)c2)ccc1O |
| 46% | COc1cc(CNNC(=O)c2ccc(O)c(Cl)c2)cc(OC)c1OCc1ccc(C(C)C)cc1 |
| 22% | COc1cc(/C=N/NC(=O)c2ccc(O)cc2)cc(OC)c1OCc1ccc(C(C)C)cc1 |
| 40% | COc1cc(C(=O)NNC(=O)c2ccc(O)c(Cl)c2)cc(OC)c1OCc1ccc(C(C)C)cc1 |
